The list is not random: actives were taken first. Their share in the collection is about 4.8%.
ALR inh – blocks human ALR sulfhydryl oxidase activity; purified ALR, DTT oxidation, H2O2 HRP-luminol luminescence; inhibition, % (no concentration beside the values); actives 3.8% (n = 290,000);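 active means mean replicate inhibition above about 79%, with every replicate also reaching it, limit read from the data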
Target sequence (P55789 whole entry, looked up): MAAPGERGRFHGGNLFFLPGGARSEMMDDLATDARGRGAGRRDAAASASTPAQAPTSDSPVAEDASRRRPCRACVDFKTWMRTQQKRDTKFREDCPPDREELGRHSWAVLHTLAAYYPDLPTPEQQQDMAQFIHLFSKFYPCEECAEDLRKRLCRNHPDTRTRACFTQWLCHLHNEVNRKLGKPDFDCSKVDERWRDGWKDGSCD
Calb FLC – C. albicans growth modulation with fluconazole. C. albicans CaCi-2 (fluconazole-resistant clinical isolate) + fluconazole, Alamar Blue growth, 48 h. growth inhibition, % (concentration not given with the values). actives 0.57% (n = 300,000);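 active means growth inhibition above about 58% in most replicates, limit read from the data, passing the limit was not always enough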;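 further: all wells also contain fluconazole at 8 µg/ml as a sub-toxic cotreatment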
UCH37 inh – inhibitors of human deubiquitinating enzyme UCH37 | Q9Y5K5 | AID 588478 | inhibition, % (test concentration not listed) | actives 0.33% (n = 330,000) | purified proteasome/UCH37, Ub-AMC cleavage fluorescence;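 active means mean inhibition over replicate wells above about 20%, limit read from the data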
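Schedule: 30 min plus 25 min, room temperature / Material: human UCH37 within purified proteasomes / Technique: AMC fluorescence intensity at 355/460 nm / Buffer or medium: pH 7.4 Tris-HCl (50 mM) with ovalbumin, ATP-MgCl2, DTT / Controls: wells without proteasome as full block, compound-free enzyme plus substrate as uninhibited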
NALP1 yeast inh – NALP1 inhibition. S. cerevisiae NALP1/ASC/caspase-1 growth, X-gal OD620, 72 h. inhibition, % at 10 µM. actives 0.61% (n = 280,000); in the data active means inhibition mostly above about 24%, no sharp cut-off; inactive means mostly below about 32%
ATG4B inh – inhibitors of human ATG4B cysteine protease. Q9Y4P1. ATG4B cleavage of LC3-PLA2, NBD-HPC fluorescence, 1 h. inhibition, % at 8.33 µM. actives 0.51% (n = 340,000); in the data active means inhibition above about 40%
Target sequence (Q9Y4P1 whole entry, looked up): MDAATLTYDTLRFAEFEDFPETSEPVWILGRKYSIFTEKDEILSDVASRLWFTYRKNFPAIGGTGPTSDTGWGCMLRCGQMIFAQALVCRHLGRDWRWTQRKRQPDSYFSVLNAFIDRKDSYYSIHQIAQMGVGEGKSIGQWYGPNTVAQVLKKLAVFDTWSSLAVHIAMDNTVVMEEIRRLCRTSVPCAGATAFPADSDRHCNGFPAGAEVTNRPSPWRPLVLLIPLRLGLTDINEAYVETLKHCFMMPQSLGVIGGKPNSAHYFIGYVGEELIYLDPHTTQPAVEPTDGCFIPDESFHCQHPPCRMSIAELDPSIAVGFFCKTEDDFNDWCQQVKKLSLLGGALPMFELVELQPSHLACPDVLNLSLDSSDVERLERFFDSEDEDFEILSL
NALP3 yeast inh – blocks the NALP3 inflammasome reconstituted in yeast | inhibition, % at 10 µM | Yeast reconstituted NLRP3/ASC/caspase-1, beta-gal luminescence, 24 h | actives 0.39% (n = 330,000);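 active means inhibition of 50% or more; inactive means inhibition below 50%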
Numbers stand for hits; 0 = inactive; - = no result given.

SMILES	ALR inh	Calb FLC	UCH37 inh	NALP1 yeast inh	ATG4B inh	NALP3 yeast inh
COc1cc(OC)cc(N(C(=O)C2COc3ccccc3O2)C(C(=O)NC2CCCCC2)c2ccc(O)cc2)c1 (configuration not stated)	0	90.5	0	0	0	0
COc1ccccc1CNC(=O)CSc1ccc(-c2cccc([N+](=O)[O-])c2)nn1	83.9	0	0	0	0	0
CC(=NO)C(=O)NCc1ccncc1	-	-	0	-	-	-
O=C(CC=NOCc1ccc(Cl)cc1)c1cnc(-c2ccccc2)s1	-	-	0	-	-	-
CC(OC(=O)c1ccc(NC(=O)CC#N)cc1)C(=O)NCCC1=CCCCC1 (configuration not stated)	98	-	0	-	0	0
C/C(=N\Nc1nc(C)cc(C)n1)c1ccc(C)o1	91	0	-	0	0	0
OCC1(CC2CCCCO2)CCN(C/C=C/c2ccccc2)CC1 (configuration not stated)	0	0	0	39	0	0
CCOc1ccc(CNc2nc3ccccc3n2C)cc1	0	0	0	0	0	0
Cc1cccc(N=Nc2c(C)[nH]n(C(N)=S)c2=O)c1C	0	105	0	0	-	0
CC1CCN(C(=O)COC(=O)c2ccc(Br)o2)CC1	0	0	0	33.8	0	0
Cc1ccc(N(C(=O)c2ccc(Br)o2)C2C=CS(=O)(=O)C2)cc1 (configuration not stated)	77	0	0	0	0	0
COc1cccc(CNc2ccc3c(c2)nc(C)n3C)c1OC	99.2	0	0	0	0	0
CNC(=S)N(CCc1c(C)[nH]c2ccc(C)cc12)Cc1cccnc1	-	0	0	0	0	0
COc1cc(C(=O)NN=Cc2ccc(OC(=O)N3CCOCC3)cc2)cc(OC)c1OC	-	-	0	-	-	-
COc1ccc(-c2n[nH]c(=S)n2-c2ccc(C)cc2)cc1OC	89	0	0	0	0	0
COc1cccc(-c2nc(CS(=O)(=O)CC(=O)NC3CCCc4ccccc43)c(C)o2)c1 (configuration not stated)	89.4	0	0	0	0	0
O=C(CON=Cc1ccc(Cl)cc1Cl)NNC(=O)c1cccc(Cl)c1	-	-	0	-	-	-
O=C(CC1CCCCC1)c1c(O)c2ccccc2oc1=O	97	0	0	0	0	0
CC(C)(C)Nc1nc(Cl)nc(N(C#N)CN2C(=O)c3ccccc3S2(=O)=O)n1	92	0	0	0	0	0
CCC1C(C#N)=C(SCC(N)=O)NC2=C1C(=O)CC(C)(C)C2 (configuration not stated)	97	0	0	0	0	0
CC(C)n1c(O)c(/C=C2\C=Nc3ccccc32)sc1=Nc1ccccc1	-	0	0	0	0	0
CCOc1c(Cl)cc(C=NNC(N)=S)cc1OC	-	-	0	-	-	-
COc1cc(C=NNC(=O)CSc2cc(C)c(Br)cc2C)ccc1O	-	-	0	-	-	-
COc1ccc(C(=O)O)cc1NC(=S)NC(=O)/C=C/c1ccc(C(C)C)cc1	97	0	0	0	0	0
Cc1onc(-c2ccccc2Cl)c1C(=O)NC(=S)Nc1ccccc1C(N)=O	94.7	0	0	0	0	0
SMILES	ALR inh	Calb FLC	UCH37 inh	NALP1 yeast inh	ATG4B inh	NALP3 yeast inh
Cc1ccc(-c2nc(=S)c3c(n2Cc2ccco2)CCCC3)cc1	-	-	0	-	0	-
Cc1ccc(OCC(=O)NN=Cc2ccc(O)cc2)c([N+](=O)[O-])c1	-	-	0	-	-	-
COc1cc(C=NNC(=O)c2cc(-c3c(C)nn(-c4ccccc4)c3C)n[nH]2)ccc1O	-	-	0	-	-	-
CNC(=S)NN=Cc1c2ccccc2c(Cl)c2ccccc12	-	-	0	-	-	-
Cc1ccc(C(=O)/C=C/c2ccco2)c(O)c1	98.5	0	0	0	0	0
CCN(CC)C(=NS(=O)(=O)c1ccc(C)cc1)c1ccccc1	-	-	0	-	-	-
COc1cccc(=O)c2c(C)n(-c3ccc(C(=O)O)cc3)c(C)c12	0	0	0	0	0	0
Cc1ccc(NC2=NC(c3ccc(O)cc3)n3c(nc(C)cc3=O)N2)cc1 (configuration not stated)	0	0	0	0	0	0
Cn1c(C(=O)NCc2cccnc2)cc2sc(Cl)cc21	94.1	0	0	0	0	0
COc1ccccc1N1CCN(CCc2n[nH]c(=S)n2-c2ccccc2)CC1	97	0	0	0	0	0
CC1(C)CC(=O)CC(=NNC(=O)c2cccs2)C1	-	-	0	-	-	-
Clc1cccc(N/N=C/c2ccncc2)c1	94.8	92.7	-	0	0	0
N#CC(=C1CCCC1)c1nc(-c2ccccc2)cs1	0	0	0	0	0	0
Cc1nc2ccccc2c(=O)n1/N=C/c1ccc(O)c(O)c1O	98.5	0	-	0	0	0
Nc1c(C(=O)NN=Cc2cccnc2)cnn1-c1ccccc1	-	-	0	-	-	-
CCn1c(N=Cc2c[nH]c3ccccc23)nc2ccccc21	-	-	0	-	-	-
CNC(=S)Nc1ccc(Br)cc1	-	0	0	0	0	0
O=C(NN=Cc1ccc(N2CCOCC2)o1)c1ccccc1[N+](=O)[O-]	-	-	0	-	-	-
Cc1cccc(/C=N/n2c(-c3ccccc3)n[nH]c2=S)c1O	91	0	-	0	0	0
Cc1ccc(-n2c(SCC(=O)Nc3cc(C)on3)nc3c(c2=O)SC(C)C3)cc1 (configuration not stated)	91	0	0	-	0	0
CCOc1ccc(S(=O)(=O)NC2CCCC2)cc1C	0	0	0	0	0	0
Cc1ccc(N2CCN(c3ccc(C)cc3)C2c2cccnc2)cc1	-	0	0	40	0	0
COc1ccc(C=NOCC(=O)Nc2ccc3c(c2)OCO3)c(OC)c1	-	-	0	-	-	-
Cc1ccc(NC(=S)NC(=O)C2CC2)cc1Cl	0	112	0	0	0	0
CCN(CC)CCCn1c2c(c(SCC(=O)Nc3cccc(C(C)=O)c3)nc1=O)CCC2	99	0	0	-	0	0
SMILES	ALR inh	Calb FLC	UCH37 inh	NALP1 yeast inh	ATG4B inh	NALP3 yeast inh
CC(=NNC(=O)CNC(=O)c1ccccc1)c1ccc(C)cc1	-	-	0	-	-	-
c1ccc2c(C3=NNC(=NC4CC4)SC3)c[nH]c2c1	99.2	0	0	0	0	0
CCOc1ccccc1N1C(=O)CC(Sc2n[nH]c(-c3ccccc3)n2)C1=O (configuration not stated)	99	0	0	0	0	0
O=C(O)CCc1ccc(-c2cccs2)n1NC(=O)c1ccc(Cl)cc1Cl	0	0	0	0	0	0
CC(=NNC(=O)c1cccs1)c1cccc(N)c1	-	-	0	-	-	-
O=C(O)c1ccc(NC(=S)Nc2ccccc2)cc1	98.8	0	0	0	0	0
Cc1c(C(=O)NNc2c(Cl)cccc2Cl)n(C)oc1=O	98	0	0	0	0	0
CC1(C)CC(=O)C2=C(C1)OC(N)=C(C#N)C2c1cccs1 (configuration not stated)	96	0	0	0	0	0
COc1cc(/C=C/c2cc(C(=O)O)c3ccccc3n2)cc(OC)c1O	99.2	0	-	0	0	0

High-throughput results as filed in PubChem BioAssay.
